Reference: the M2OR odorant receptor database

How the values were obtained:
Details in all cases: stereoisomer not certain
UniProt L7MU75 = target: T1, UniProt L7MU75
T1 sequence (whole entry): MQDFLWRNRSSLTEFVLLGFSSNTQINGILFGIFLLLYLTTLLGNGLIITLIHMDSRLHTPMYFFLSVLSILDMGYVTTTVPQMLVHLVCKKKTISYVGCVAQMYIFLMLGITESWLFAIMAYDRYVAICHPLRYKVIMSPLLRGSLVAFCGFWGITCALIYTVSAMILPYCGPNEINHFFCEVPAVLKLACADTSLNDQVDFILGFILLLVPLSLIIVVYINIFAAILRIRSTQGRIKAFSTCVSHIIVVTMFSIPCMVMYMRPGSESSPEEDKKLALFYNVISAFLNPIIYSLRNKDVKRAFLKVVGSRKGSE
Method in brief: (§1)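 Assay methods differ from source to source, frequently being transient luciferase assays in mammalian cell lines. For each receptor–molecule pair, the label responsive (active) applies when the original authors judged the measured signal statistically different from baseline, and non-responsive (inactive) applies otherwise.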

UniProt L7N210 = target: T2, UniProt L7N210
T2 sequence (whole entry): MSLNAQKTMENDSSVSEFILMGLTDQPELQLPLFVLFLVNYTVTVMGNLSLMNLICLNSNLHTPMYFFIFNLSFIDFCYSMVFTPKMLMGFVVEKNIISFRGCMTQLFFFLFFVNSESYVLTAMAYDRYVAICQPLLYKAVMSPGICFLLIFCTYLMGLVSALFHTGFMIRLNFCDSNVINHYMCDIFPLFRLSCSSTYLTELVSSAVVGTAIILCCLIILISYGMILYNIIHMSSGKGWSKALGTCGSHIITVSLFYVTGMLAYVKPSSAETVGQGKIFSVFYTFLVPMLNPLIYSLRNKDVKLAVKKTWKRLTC
Method in brief: as §1

UniProt Q3KPB0 = target: T3, UniProt Q3KPB0
T3 sequence (whole entry): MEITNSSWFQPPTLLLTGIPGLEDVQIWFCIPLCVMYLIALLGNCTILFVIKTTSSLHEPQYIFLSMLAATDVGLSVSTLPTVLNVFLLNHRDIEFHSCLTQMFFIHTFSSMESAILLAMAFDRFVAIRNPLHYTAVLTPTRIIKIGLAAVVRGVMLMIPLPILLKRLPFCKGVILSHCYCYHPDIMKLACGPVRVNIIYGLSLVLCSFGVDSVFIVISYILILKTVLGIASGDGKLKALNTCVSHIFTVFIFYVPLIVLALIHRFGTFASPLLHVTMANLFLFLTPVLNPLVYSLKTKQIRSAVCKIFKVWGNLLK
Method in brief: as §1

UniProt Q3U0P3 = target: T4, UniProt Q3U0P3
T4 sequence (whole entry): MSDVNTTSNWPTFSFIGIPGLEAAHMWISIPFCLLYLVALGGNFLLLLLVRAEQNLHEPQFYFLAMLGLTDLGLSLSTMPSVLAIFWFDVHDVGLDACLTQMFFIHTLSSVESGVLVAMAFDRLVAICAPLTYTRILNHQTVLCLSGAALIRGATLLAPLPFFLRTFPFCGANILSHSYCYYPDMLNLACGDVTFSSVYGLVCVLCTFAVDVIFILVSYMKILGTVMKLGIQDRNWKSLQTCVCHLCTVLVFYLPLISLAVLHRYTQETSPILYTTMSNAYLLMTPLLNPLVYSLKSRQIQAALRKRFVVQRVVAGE
Method in brief: as §1

UniProt Q7TQU8 = target: T5, UniProt Q7TQU8
T5 sequence (whole entry): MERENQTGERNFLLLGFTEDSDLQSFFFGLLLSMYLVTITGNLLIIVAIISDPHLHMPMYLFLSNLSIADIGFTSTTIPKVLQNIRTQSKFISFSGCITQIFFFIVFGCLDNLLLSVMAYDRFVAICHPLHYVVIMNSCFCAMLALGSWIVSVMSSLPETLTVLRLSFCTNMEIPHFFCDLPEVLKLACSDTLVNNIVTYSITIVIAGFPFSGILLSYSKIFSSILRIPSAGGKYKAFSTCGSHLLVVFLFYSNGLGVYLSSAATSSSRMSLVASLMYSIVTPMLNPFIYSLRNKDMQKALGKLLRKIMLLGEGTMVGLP
Method in brief: as §1

UniProt Q7TR79 = target: T6, UniProt Q7TR79
T6 sequence (whole entry): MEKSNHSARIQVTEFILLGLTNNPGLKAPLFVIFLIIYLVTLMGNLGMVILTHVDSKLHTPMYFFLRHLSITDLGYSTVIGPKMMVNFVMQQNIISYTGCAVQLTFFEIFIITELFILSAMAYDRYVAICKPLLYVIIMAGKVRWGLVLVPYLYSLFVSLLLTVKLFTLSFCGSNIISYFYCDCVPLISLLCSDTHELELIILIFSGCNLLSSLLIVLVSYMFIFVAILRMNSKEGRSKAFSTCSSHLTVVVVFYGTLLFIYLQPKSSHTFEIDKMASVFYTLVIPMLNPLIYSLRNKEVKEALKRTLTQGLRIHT
Method in brief: as §1

Structure (SMILES) | odorant receptor agonist call (UniProt L7MU75) | odorant receptor agonist call (UniProt L7N210) | odorant receptor agonist call (UniProt Q3KPB0) | odorant receptor agonist call (UniProt Q3U0P3) | odorant receptor agonist call (UniProt Q7TQU8) | odorant receptor agonist call (UniProt Q7TR79)
CCc1ccccc1O | inactive | inactive | inactive | inactive | inactive | inactive
CCCCCC=CCCC=O | inactive | inactive | inactive | inactive | inactive | inactive
CC=C(C)C=O | inactive | inactive | inactive | inactive | inactive | inactive
CC(=O)OCCc1ccccc1 | inactive | active | inactive | inactive | inactive | inactive
CCCCCCCOC(=O)C(C)C | inactive | inactive | inactive | inactive | inactive | inactive
CCCCCC(C)O (stereo not drawn) | inactive | inactive | inactive | inactive | inactive | inactive
CCN(CC)CC | inactive | inactive | inactive | inactive | inactive | inactive
CCCCCCCCC=CC=O | inactive | inactive | inactive | inactive | inactive | inactive
C=CC(=C)CCC=C(C)CCC=C(C)C | inactive | inactive | inactive | inactive | inactive | inactive
CSSSC | inactive | inactive | inactive | inactive | inactive | inactive
CCc1ccc(O)cc1 | inactive | active | inactive | inactive | inactive | inactive
CC=Cc1ccc(OC)cc1 | inactive | inactive | inactive | inactive | inactive | inactive
CCCCCCCCCCOC(C)=O | inactive | inactive | inactive | inactive | inactive | inactive
CCC=CCCCCC=O | inactive | inactive | inactive | inactive | inactive | inactive
COc1ccccc1 | inactive | inactive | inactive | inactive | inactive | inactive
CCOC(=O)C(C)CC (stereo not drawn) | inactive | inactive | inactive | inactive | inactive | inactive
COC(OC)c1ccccc1 | inactive | inactive | inactive | inactive | inactive | inactive
Cc1ccc(C(C)C)c(O)c1 | inactive | inactive | inactive | inactive | inactive | inactive
CCCCCCC(C=O)=Cc1ccccc1 | inactive | inactive | inactive | inactive | inactive | inactive
C=C(C)C1CCC2(C)OC2C1 (stereo not drawn) | inactive | inactive | inactive | inactive | inactive | inactive
C1CCOC1 | inactive | inactive | inactive | inactive | inactive | inactive
CCCCCCCCOC=O | inactive | inactive | inactive | inactive | inactive | inactive
Cc1occc1SSc1ccoc1C | inactive | inactive | inactive | inactive | active | inactive
CNc1ccccc1C(=O)OC | inactive | active | inactive | inactive | inactive | inactive
CCCCCCC(C)O (stereo not drawn) | inactive | active | inactive | inactive | inactive | inactive
CC1(C)CC(=O)CC(=O)C1 | inactive | inactive | inactive | inactive | inactive | inactive
CCOC(=O)CC(C)C | inactive | inactive | inactive | inactive | inactive | inactive
CCC(C)O (stereo not drawn) | inactive | inactive | inactive | inactive | inactive | inactive
